Read-outs that look alike come from different tables or passages of the source.

Holding throughout (assay type): cell-based
Experiment [1] addresses KV (Kv1.3), human T cells (Homo sapiens, UniProt P22001). In words: whole-cell patch clamp, peak KV current. The gist of the method: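 Peripheral T cells came from healthy donors' venous blood by Ficoll-Hypaque. Recording was whole-cell at 20–25°C in Ringer, with a 160 mM K+ aspartate/10 mM EGTA pipette (pH 7.2). Pulses of 200 ms went from −80 to +30 mV every 30 s. Each steroid was bath-applied at 60 μM. Percent inhibition of peak KV current is mean ± SD, ≥3 experiments.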
(The patch-clamp technique gives a direct electrical read-out from membranes.)

The target in experiment [2] is KCa (hKCa4), activated human T cells (Homo sapiens, UniProt O15554). In words: whole-cell patch clamp, KCa slope conductance near -80 mV. In outline: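 Human T-cell blasts were made from Ficoll-isolated blood T cells with 10 μg/ml PHA. KCa was opened by dialysis with a pipette of 140 mM K+ aspartate, 7.8 mM CaCl2 and 10 mM EGTA (nominal 1 μM free Ca2+, pH 7.2). Ramps of 200 ms went from −120 to +50 mV every 30 s. Each compound was applied at 60 μM. Slope-conductance inhibition near −80 mV is mean ± SD, ≥3 experiments.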
KCa (hKCa4), activated human T cells, sequence (O15554 whole entry): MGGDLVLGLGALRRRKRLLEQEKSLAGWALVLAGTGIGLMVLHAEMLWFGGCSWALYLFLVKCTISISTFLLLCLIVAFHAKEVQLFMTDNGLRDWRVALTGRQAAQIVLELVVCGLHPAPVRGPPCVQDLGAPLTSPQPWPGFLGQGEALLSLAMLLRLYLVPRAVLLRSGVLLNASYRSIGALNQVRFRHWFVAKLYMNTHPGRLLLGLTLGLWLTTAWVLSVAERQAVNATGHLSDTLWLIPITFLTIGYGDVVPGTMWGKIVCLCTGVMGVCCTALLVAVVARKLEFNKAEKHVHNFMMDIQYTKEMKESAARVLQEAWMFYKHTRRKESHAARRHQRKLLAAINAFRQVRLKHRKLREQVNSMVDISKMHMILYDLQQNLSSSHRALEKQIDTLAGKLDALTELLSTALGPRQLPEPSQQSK

Another experiment deals with Kv1.4. In words: whole-cell patch clamp. As to conditions: LTK cells; depolarizing pulses to +30 mV. The gist of the method: (§1)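 Cell lines stably expressing each cloned KV channel, cultured in RPMI 1640 with 10% heat-inactivated FBS at 37°C and 5% CO2. Whole-cell currents were recorded at 20–25°C in mammalian Ringer. The pipette held 160 mM K+ aspartate, 10 mM EGTA, pH 7.2. Steps of 200 ms went from −80 to +30 mV every 30 s. Test compound was bath-applied at 30 μM. Inhibition of peak current is mean ± SD from ≥3 experiments.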

For another experiment, the target named is T1, Kv3.1 (Mus musculus, UniProt P15388).
T1 sequence (P15388 1-511): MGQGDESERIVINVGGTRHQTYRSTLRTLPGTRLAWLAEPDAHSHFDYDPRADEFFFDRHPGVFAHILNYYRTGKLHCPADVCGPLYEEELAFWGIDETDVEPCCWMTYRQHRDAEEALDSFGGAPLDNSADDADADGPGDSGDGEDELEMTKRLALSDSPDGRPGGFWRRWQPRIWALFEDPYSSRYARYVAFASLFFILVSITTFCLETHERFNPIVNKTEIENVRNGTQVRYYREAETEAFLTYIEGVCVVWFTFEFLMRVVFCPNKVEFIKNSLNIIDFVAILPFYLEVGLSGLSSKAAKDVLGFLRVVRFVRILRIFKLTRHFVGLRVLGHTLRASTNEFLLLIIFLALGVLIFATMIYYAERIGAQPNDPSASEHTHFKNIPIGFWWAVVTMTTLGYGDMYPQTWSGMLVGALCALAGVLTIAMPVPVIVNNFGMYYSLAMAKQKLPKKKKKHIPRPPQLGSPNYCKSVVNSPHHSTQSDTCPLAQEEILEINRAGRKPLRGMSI
In words: whole-cell patch clamp. The following applies: read-out: % inhibition at 30 μM. The gist of the method:
as §1

The next experiment addresses Kv1.3 (cloned) (Mus musculus, UniProt P16390). Nature of the experiment: whole-cell patch clamp. The following applies: read-out: % inhibition at 30 μM. The gist of the method:
as §1

In the next experiment the target is hSKM1 (Homo sapiens, UniProt P35499). Nature of the experiment: whole-cell patch clamp, peak Na+ current. The following applies: read-out: % inhibition at 30 μM. The gist of the method:
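Cloned hSKM1 Na+ channel was expressed in a cultured cell line and recorded by whole-cell patch clamp at 20–25°C, with mammalian Ringer as bath. Peak Na+ current was taken at +10 mV. Test compound was applied at 30 μM. Percent inhibition is mean ± SD from at least three experiments.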

KV (Kv1.3), human T cells, sequence (P22001 whole entry): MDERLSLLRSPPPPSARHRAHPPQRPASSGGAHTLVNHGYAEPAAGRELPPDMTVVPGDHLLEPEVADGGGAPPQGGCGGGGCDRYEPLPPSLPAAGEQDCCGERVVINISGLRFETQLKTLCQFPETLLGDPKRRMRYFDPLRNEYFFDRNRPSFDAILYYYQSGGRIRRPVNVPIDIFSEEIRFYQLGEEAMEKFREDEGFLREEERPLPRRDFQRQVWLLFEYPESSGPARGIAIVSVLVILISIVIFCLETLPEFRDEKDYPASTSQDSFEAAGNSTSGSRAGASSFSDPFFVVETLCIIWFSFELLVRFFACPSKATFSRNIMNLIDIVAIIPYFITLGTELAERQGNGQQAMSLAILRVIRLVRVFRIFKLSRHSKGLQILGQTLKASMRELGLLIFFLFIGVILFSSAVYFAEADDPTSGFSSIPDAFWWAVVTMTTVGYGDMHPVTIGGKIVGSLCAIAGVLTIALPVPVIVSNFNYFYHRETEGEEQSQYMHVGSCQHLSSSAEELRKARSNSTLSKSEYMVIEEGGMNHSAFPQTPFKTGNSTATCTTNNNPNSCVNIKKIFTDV
hSKM1, sequence (P35499 whole entry): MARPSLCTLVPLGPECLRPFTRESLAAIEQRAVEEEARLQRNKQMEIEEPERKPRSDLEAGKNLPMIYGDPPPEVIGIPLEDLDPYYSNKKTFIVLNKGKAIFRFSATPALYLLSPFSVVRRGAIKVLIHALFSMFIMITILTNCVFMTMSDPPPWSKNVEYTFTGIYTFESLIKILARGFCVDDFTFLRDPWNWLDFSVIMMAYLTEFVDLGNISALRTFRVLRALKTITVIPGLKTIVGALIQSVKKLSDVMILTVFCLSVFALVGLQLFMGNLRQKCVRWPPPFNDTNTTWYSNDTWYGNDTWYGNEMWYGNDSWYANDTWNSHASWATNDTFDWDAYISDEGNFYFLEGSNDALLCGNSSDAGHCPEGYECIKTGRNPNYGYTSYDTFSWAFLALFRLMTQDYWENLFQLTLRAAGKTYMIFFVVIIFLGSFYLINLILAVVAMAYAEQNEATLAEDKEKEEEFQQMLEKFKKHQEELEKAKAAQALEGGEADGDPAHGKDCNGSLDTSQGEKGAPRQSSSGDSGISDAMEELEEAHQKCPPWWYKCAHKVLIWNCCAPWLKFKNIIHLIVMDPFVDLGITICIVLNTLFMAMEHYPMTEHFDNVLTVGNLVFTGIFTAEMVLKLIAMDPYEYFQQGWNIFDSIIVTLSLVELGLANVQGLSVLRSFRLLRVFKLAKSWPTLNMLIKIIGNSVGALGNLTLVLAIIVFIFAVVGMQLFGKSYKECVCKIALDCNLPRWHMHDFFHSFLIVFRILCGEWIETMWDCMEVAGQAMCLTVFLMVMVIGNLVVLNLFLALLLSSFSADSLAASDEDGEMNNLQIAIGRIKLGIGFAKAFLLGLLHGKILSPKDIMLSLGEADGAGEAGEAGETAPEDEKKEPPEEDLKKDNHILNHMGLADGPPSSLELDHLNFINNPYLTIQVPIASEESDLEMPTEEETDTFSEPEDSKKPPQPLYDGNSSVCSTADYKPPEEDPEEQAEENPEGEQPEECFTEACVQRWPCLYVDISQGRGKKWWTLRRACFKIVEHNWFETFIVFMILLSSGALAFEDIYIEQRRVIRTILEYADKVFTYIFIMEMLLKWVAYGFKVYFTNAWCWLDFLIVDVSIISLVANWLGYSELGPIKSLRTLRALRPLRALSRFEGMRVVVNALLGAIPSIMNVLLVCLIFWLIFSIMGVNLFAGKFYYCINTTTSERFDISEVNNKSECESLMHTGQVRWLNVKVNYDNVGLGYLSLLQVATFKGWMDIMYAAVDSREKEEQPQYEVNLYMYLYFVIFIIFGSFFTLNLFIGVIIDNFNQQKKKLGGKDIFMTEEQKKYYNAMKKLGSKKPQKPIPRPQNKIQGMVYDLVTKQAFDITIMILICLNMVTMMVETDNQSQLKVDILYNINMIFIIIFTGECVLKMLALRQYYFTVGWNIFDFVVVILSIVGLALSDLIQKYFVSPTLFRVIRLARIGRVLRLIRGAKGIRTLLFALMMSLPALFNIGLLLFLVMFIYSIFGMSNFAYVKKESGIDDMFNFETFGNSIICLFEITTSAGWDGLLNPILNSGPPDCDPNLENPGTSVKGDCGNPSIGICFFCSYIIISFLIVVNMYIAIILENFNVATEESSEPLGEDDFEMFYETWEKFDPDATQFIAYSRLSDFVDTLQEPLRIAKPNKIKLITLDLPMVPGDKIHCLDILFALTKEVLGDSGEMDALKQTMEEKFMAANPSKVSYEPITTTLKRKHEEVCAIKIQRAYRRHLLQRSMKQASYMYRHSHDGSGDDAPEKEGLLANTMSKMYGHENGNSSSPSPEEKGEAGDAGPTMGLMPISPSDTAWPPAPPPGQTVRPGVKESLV
Kv1.3 (cloned), sequence (P16390 whole entry): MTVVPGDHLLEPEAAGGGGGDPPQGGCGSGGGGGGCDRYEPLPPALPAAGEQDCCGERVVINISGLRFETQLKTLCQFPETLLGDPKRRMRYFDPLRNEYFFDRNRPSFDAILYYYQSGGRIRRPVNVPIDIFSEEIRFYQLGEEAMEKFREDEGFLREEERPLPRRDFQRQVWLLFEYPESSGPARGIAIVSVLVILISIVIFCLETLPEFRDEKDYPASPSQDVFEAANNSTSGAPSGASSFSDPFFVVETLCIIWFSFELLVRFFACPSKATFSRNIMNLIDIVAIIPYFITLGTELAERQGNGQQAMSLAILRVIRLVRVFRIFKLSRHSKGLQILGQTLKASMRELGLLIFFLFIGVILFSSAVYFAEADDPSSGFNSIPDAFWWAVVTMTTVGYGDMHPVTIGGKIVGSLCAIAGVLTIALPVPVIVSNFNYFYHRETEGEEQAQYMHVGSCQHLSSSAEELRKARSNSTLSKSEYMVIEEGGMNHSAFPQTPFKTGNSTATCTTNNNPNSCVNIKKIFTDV

Consider `C[C@]12CCC(=O)C=C1CC[C@@H]1[C@@H]2[C@@H](O)C[C@]2(C=O)[C@@H](C(=O)CO)CC[C@@H]12` [Aldosterone], for which, in experiment [1] (read-out: Aldosterone), the inhibition at 60 µM came out at 12 ± 13%. `C[C@]12CCC(=O)C=C1CC[C@@H]1[C@@H]2[C@@H](O)C[C@@]2(C)[C@H]1CC[C@]2(O)C(=O)CO` [Cortisol]: the inhibition at 60 µM in experiment [1] (read-out: Cortisol) was 13 ± 4%. In the case of `C[C@]12CC[C@H](O)CC1=CC[C@@H]1[C@@H]2CC[C@]2(C)C(=O)CC[C@@H]12` [DHEA], the inhibition at 60 µM in experiment [1] (read-out: DHEA) turned out to be 10 ± 6%.

Consider `C[C@]12CC[C@@H]3c4ccc(O)cc4CC[C@H]3[C@@H]1CC[C@@H]2O` [Estradiol], for which the inhibition at 60 µM turned out to be 24 ± 7% in experiment [1] (read-out: Estradiol) and 8 ± 10% in experiment [2] (read-out: Estradiol). In the case of `CC(=O)[C@@]1(O)CC[C@H]2[C@@H]3CCC4=CC(=O)CC[C@]4(C)[C@H]3CC[C@@]21C` [OHP, 17α-hydroxy-4-pregnene-3,20-dione], the inhibition at 60 µM in experiment [1] (read-out: OHP) was determined as 12 ± 6%.

As to `CC#C[C@]1(O)CC[C@H]2[C@@H]3CCC4=CC(=O)CCC4=C3[C@@H](c3ccc(N(C)C)cc3)C[C@@]21C` [RU 486], the inhibition at 60 µM in experiment [1] (read-out: RU 486) stood at 61 ± 15%; in experiment [2] (read-out: RU 486), 55 ± 12%. For `C[C@]12CC[C@H]3[C@@H](CCC4=CC(=O)CC[C@@]43C)[C@@H]1CC[C@@H]2O` [Testosterone], the inhibition at 60 µM in experiment [1] (read-out: Testosterone) stood at 17 ± 12%. On to `CC(=O)[C@H]1CC[C@H]2[C@@H]3CCC4=CC(=O)CC[C@]4(C)[C@H]3CC[C@]12C` [progesterone], for which, in the experiment on Kv1.4, the % inhibition – broadly, the percentage by which the read-out fell short of the control – at 30 μM stood at 23 ± 8%. Moreover, in experiment [2] (read-out: Progesterone), the inhibition at 60 µM amounted to 34 ± 11%. In addition, the inhibition at 30 µM was determined as 53 ± 3% on Kv3.1, 44 ± 9% on Kv1.3 (cloned) and 11 ± 1% at hSKM1.

Source of the values: publication PMC2212508 (The Journal of Experimental Medicine, 1998).
